In ChEMBL document CHEMBL1144952 (J Med Chem, 2003):

Columns and labels:
[1] = In vitro inhibitory concentration of compound against TNF-alpha release in human peripheral blood mononuclear cells was determined; type: functional
How it was run: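 PBMCs isolated by ficoll from healthy donor blood and plated at 1 × 10^6 cells/mL in RPMI with 10% FBS. Compounds were added for 30 min before stimulation with LPS (25 ng/mL final). After 6 h at 37 °C, supernatant TNF-α was measured by ELISA.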

Cannabinoid receptor 1 = Cannabinoid receptor 1 (Homo sapiens, UniProt P21554); experiment: Binding affinity of compound against human cannabinoid receptor 1 in chinese hamster ovary cells by using radioligand CP-55940; type: cell-based, CHO
Cannabinoid receptor 1, sequence (P21554 whole entry): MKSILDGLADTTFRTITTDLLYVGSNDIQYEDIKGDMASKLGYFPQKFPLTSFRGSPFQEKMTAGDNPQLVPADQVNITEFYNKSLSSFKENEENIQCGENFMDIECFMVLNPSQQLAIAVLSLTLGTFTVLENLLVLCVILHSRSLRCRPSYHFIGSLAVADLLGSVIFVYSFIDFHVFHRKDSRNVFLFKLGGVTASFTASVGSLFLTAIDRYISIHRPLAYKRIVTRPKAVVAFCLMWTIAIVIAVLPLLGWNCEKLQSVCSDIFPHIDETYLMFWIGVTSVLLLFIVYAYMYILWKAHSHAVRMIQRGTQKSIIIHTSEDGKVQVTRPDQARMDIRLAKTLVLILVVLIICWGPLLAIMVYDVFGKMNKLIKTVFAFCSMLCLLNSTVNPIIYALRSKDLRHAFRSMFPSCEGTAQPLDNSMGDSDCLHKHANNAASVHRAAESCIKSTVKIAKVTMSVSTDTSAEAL
How it was run: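 CHO-K1 membranes expressing human CB1; CP55,940 used as radiolabelled tracer (routinely 10 nM). Bound label collected by filtration and measured by scintillation counting.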

Cannabinoid receptor 2 [2] = target: T1, Cannabinoid receptor 2 (Homo sapiens, UniProt P34972); experiment: Binding affinity against human cannabinoid receptor 2 in chinese hamster ovary cells using WIN-55212-2 mesylate[57-3H]; type: cell-based, CHO
T1 sequence (P34972 whole entry): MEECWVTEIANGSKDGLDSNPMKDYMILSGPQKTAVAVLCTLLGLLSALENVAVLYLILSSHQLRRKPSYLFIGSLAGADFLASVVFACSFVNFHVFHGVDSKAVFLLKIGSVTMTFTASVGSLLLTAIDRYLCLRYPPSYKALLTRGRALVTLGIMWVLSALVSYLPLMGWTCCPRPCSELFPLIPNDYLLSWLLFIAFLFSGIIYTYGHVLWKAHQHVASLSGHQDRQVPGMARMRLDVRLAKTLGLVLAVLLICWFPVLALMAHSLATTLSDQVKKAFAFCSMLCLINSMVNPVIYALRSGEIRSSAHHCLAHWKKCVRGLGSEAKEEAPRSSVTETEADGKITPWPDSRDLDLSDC

Mus musculus [3] = experiment: Effective dose of compound against inhibition of LPS stimulated TNF-alpha release when administered intravenously in mice; type: functional; details: iv
How it was run: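 Female BALB/c mice, 6–8 weeks old. Compound in 10% propylene glycol/PBS was co-injected iv with LPS (E. coli O111:B4, 10 μg/mL in the dosing solution, 0.1 mL per mouse). Serum was taken 60 min later and TNF-α measured by ELISA; 8 mice per group, mean ± SD.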

Mus musculus [4] = experiment: Percentage reduction of serum TNF-alpha when dose of 50 mg/kg was administered orally in mice; type: functional; details: route oral
How it was run: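 Female BALB/c mice, 6–8 weeks old, given compound by gavage in 50% propylene glycol/water 10 min before iv LPS (0.1 mL of 10 μg/mL in PBS). Serum TNF-α was measured by ELISA 60 min after LPS; 8 mice per group, mean ± SD.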

Cannabinoid receptor 2 [5] = target: T1, Cannabinoid receptor 2; experiment: Percent Inhibition of binding at 100 nM against human cannabinoid receptor 2 in chinese hamster ovary cells by using a radioligand WIN-55212-2 mesylate[57-3H]; type: cell-based; details: CHO
Cannabinoid receptor 2 [6] = target: T1, Cannabinoid receptor 2; experiment: Percent Inhibition of binding at […] against human cannabinoid receptor 2 in chinese hamster ovary cells by using a radioligand WIN-55212-2 mesylate[57-3H]; type: cell-based; details: CHO

Compound	IC50 [1] [nM]	Ki (Cannabinoid receptor 1) [nM]	Ki (Cannabinoid receptor 2 [2]) [nM]	ED50 (Mus musculus [3]) [mg/kg]	Reduction (Mus musculus [4]) [%]	inhibition (Cannabinoid receptor 2 [5]) [%]	inhibition (Cannabinoid receptor 2 [6]) [%]
COc1cccc2c(C(=O)NC(c3ccccc3)c3ccccn3)nn(CCN3CCOCC3)c12 (configuration not stated)	20000	162	146	–	–	–	–
COc1cccc2c(C(=O)NC3C(C)(C)[C@@H]4CC[C@@]3(C)C4)nn(CCN3CCOCC3)c12 (some centres not stated)	30000	24	2	–	–	–	–
CCc1c(C(=O)NC2C(C)(C)[C@@H]3CC[C@@]2(C)C3)c2cccc(OC)c2n1CCN1CCOCC1 (some centres not stated)	–	–	110	–	–	–	–
COc1cccc2c3c(=O)n([C@@H]4C(C)(C)[C@@H]5CC[C@@]4(C)C5)ccc3n(CCN3CCOCC3)c12	8000	16	1	2	61	–	–
COc1cccc2c(C(=O)NC3C(C)(C)[C@@H]4CC[C@@]3(C)C4)cn(CCN3CCOCC3)c12 (some centres not stated)	13000	245	11	–	–	–	–
CCCc1c(C(=O)NC2C(C)(C)[C@@H]3CC[C@@]2(C)C3)c2cccc(OC)c2n1CCN1CCOCC1 (some centres not stated)	–	–	–	–	–	6	–
COc1ccccc1CNC(=O)c1nn(CCN2CCOCC2)c2c(OC)cccc12	43000	–	77	–	–	–	–
COc1cccc2c(C(=O)N(Cc3c(F)cccc3Cl)C(C)C)nn(CCN3CCOCC3)c12	36000	–	69	–	–	–	–
COc1cccc2c(C(=O)NC3C(C)(C)[C@@H]4CC[C@@]3(C)C4)c(C)n(CCN3CCOCC3)c12 (some centres not stated)	33000	8	29	–	–	–	–
COc1ccccc1Cn1ccc2c(c1=O)c1cccc(OC)c1n2CCN1CCOCC1	7000	3700	67	–	–	–	–
COc1cccc2c3c(=O)n(C(c4ccccc4)c4ccccn4)ccc3n(CCN3CCOCC3)c12 (configuration not stated)	–	–	–	–	–	–	13
